Reference: ChEMBL document CHEMBL1127320, “Dual-action cephalosporins incorporating a 3'-tertiary-amine-linked quinolone” (J Med Chem, 1994)
In brackets after ≈: the same amount, converted by molar mass.

Columns and labels:
Citrobacter freundii = assay: In vitro minimum inhibitory concentration was measured against Citrobacter freundii BS-16 (beta lactamase producer) strain.; assay type: functional
How it was run: (§1)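 MICs were determined by agar dilution with 2-fold dilutions giving final 128–0.0156 µg/mL, extended to 0.000977 µg/mL where needed. Streptococci were tested on brain heart infusion agar plus 20 units/mL catalase, Proteus on Mueller-Hinton with 3% agar, and others on Mueller-Hinton agar. Inocula were 100-fold-diluted overnight cultures, about 3 × 10^4 CFU/spot, read after overnight incubation at 36 °C.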

Enterococcus faecalis = assay: In vitro minimum inhibitory concentration was measured against Enterococcus faecalis ATCC 29212 strain.; assay type: functional
How it was run: (§2)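 Streptococci were tested on brain heart infusion agar plus 20 units/mL catalase, Proteus on Mueller-Hinton with 3% agar, and others on Mueller-Hinton agar. Inocula were 100-fold-diluted overnight cultures, about 3 × 10^4 CFU/spot, read after overnight incubation at 36 °C.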

Klebsiella pneumoniae [1] = assay: Tested for its efficacy against systemic murine infection caused by Klebsiella pneumoniae A; assay type: functional
How it was run: (§3)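 CD1 Swiss albino mice (18-20 g) were infected intraperitoneally with 0.5 mL of diluted culture. Within 5 min they received 1.0 mL test solution subcutaneously at the dorsal neck, in dilutions spanning 250–0.05 mg/kg. P. aeruginosa groups received a second dose at 3 h. Groups were six mice. ED50 was calculated by Reed–Muench interpolation of cumulative survival.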

Klebsiella pneumoniae [2] = assay: In vitro minimum inhibitory concentration was measured against Klebsiella pneumoniae A strain.; assay type: functional; how it was run: as §2
Micrococcus luteus = assay: In vitro minimum inhibitory concentration was measured against Micrococcus luteus ATCC 9341 strain.; assay type: functional; how it was run: as §2
Proteus mirabilis = assay: In vitro minimum inhibitory concentration was measured against Proteus mirabilis 90 strain.; assay type: functional; how it was run: as §2
Pseudomonas aeruginosa [3] = assay: Tested for its efficacy against systemic murine infection caused by Pseudomonas aeruginosa 8780.; assay type: functional; how it was run: as §3
Serratia marcescens [4] = assay: In vitro minimum inhibitory concentration was measured against Serratia marcescens 1071(beta lactamase producer) strain.; assay type: functional; how it was run: as §2
Streptococcus pneumoniae [5] = assay: Tested for its efficacy against systemic murine infection caused by Streptococcus pneumoniae 6301.; assay type: functional; how it was run: as §3
Serratia marcescens [6] = assay: Tested for its efficacy against systemic murine infection caused by Serratia marcescens SM.; assay type: functional; how it was run: as §3
Staphylococcus aureus [7] = assay: In vitro minimum inhibitory concentration was measured against Staphylococcus aureus 67-0 (Methicillin resistant) strain.; assay type: functional
Staphylococcus aureus [8] = assay: In vitro minimum inhibitory concentration was measured against Staphylococcus aureus 753 (Methicillin resistant) strain.; assay type: functional
Streptococcus pneumoniae [9] = assay: In vitro minimum inhibitory concentration was measured against Streptococcus pneumoniae 6301 strain; assay type: functional; how it was run: as §2
Staphylococcus aureus [10] = assay: Tested for its efficacy against systemic murine infection caused by Staphylococcus aureus smith.; assay type: functional; how it was run: as §3
Streptococcus pyogenes = assay: In vitro minimum inhibitory concentration was measured against Streptococcus pyogenes 4 strain.; assay type: functional; how it was run: as §2
[11] = Half life was measured as degradation by HPLC analysis.; assay type: ADME
Escherichia coli [12] = assay: In vitro minimum inhibitory concentration was measured against Escherichia coli 257 strain; (</=); assay type: functional; how it was run: as §1
Escherichia coli [13] = assay: In vitro minimum inhibitory concentration was measured against Escherichia coli ATCC 25922 strain.; (</=); assay type: functional; how it was run: as §1
Escherichia coli [14] = assay: In vitro minimum inhibitory concentration was measured against Escherichia coli TEM-1 (Beta lactamase producer) strain.; assay type: functional; how it was run: as §2
Enterobacter cloacae [15] = assay: In vitro minimum inhibitory concentration was measured against Enterobacter cloacae 5699 strain.; assay type: functional
Enterobacter cloacae [16] = assay: In vitro minimum inhibitory concentration was measured against Enterobacter cloacae p99 (beta lactamase producer) strain.; assay type: functional
[17] = molecular target: T1, Penicillin-binding protein 1A (Escherichia coli K-12) (UniProt P02918); assay: Affinity for penicillin binding protein 1a of Escherichia coli UB1005 (DC0) was evaluated.; set-up: unit not given here
T1 sequence (whole entry): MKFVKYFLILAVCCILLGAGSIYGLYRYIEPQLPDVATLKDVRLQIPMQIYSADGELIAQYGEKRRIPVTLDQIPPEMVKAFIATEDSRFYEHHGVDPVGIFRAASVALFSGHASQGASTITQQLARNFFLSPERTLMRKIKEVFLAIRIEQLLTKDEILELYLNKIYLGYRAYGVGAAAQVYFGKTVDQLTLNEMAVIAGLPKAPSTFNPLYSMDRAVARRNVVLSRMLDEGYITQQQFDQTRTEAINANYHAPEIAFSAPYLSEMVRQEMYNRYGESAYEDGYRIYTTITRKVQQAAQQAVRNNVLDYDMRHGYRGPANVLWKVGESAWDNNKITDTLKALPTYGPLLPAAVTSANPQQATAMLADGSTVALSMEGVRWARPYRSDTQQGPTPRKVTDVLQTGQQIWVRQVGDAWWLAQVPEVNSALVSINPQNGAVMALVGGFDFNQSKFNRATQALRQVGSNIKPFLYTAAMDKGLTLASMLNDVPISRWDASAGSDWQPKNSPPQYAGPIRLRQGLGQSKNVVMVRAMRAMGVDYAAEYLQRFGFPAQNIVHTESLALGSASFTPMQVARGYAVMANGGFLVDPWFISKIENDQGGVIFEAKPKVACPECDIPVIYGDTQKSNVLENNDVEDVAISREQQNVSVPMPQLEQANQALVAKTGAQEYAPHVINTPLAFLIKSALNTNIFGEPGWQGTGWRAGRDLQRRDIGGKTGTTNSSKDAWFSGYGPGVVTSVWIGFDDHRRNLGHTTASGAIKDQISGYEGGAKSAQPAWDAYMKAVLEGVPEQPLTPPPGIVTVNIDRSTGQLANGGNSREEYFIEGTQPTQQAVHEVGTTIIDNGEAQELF
How it was run: (§4)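 Solubilised membranes from sonicated E. coli UB1005 served as the binding-protein source. Binding was read as inhibition of [14C]penicillin G binding.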

[18] = molecular target: T2, Penicillin-binding protein 1B (Escherichia coli K-12) (UniProt P02919); assay: Affinity for penicillin binding protein 1b of Escherichia coli UB1005 (DC0) was evaluated.; set-up: unit not given here; how it was run: as §4
T2 sequence (whole entry): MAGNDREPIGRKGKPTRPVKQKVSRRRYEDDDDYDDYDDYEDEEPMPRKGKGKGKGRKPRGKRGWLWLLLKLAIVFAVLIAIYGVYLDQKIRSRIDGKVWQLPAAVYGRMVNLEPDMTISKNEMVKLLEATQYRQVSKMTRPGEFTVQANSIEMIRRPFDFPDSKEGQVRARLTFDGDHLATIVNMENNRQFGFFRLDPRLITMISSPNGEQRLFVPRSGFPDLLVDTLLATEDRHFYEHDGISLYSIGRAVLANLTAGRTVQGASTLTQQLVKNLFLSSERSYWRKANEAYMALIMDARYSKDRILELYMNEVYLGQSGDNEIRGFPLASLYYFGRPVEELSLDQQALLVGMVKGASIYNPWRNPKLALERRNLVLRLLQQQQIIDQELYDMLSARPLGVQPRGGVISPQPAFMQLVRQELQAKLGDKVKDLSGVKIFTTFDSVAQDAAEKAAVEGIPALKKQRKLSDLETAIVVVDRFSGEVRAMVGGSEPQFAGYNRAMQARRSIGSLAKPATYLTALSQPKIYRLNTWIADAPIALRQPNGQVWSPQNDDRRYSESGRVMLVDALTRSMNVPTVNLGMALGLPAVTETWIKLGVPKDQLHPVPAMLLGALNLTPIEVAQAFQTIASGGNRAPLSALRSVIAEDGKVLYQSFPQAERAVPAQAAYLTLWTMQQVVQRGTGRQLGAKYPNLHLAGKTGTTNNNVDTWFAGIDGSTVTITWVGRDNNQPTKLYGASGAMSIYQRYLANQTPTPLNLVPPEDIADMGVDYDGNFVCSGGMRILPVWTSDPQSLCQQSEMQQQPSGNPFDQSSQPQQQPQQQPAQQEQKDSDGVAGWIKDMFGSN

[19] = molecular target: T3, Peptidoglycan D,D-transpeptidase MrdA (Escherichia coli K-12) (UniProt P0AD65); assay: Affinity for penicillin binding protein 2 of Escherichia coli UB1005 (DC0) was evaluated.; set-up: unit not given here; how it was run: as §4
T3 sequence (whole entry): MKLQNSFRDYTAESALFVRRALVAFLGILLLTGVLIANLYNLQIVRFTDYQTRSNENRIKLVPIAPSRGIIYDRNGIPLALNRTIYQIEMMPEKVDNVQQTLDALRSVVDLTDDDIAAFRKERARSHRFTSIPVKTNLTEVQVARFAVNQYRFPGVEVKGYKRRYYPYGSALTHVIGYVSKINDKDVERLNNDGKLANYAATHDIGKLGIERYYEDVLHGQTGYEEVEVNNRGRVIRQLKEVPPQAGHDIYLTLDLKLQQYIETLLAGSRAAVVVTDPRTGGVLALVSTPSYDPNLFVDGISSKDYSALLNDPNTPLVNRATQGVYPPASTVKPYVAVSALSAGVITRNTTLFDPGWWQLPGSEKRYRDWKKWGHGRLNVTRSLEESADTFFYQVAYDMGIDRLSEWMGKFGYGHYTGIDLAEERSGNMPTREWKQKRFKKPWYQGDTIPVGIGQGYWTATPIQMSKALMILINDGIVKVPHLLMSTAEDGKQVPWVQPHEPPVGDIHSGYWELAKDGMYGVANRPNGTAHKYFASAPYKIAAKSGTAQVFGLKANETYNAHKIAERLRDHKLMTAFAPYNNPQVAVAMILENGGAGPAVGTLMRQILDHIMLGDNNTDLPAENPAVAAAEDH

Pseudomonas aeruginosa [20] = assay: In vitro minimum inhibitory concentration was measured against Pseudomonas aeruginosa 18S/H strain.; assay type: functional; how it was run: as §2
Pseudomonas aeruginosa [21] = assay: In vitro minimum inhibitory concentration was measured against Pseudomonas aeruginosa 8780 strain.; assay type: functional; how it was run: as §2
Proteus vulgaris = assay: In vitro minimum inhibitory concentration was measured against Proteus vulgaris 1028BC (beta lactamase producer) strain.; assay type: functional; how it was run: as §2
Staphylococcus aureus [22] = assay: In vitro minimum inhibitory concentration was measured against Staphylococcus aureus smith strain.; assay type: functional
Escherichia coli [23] = assay: Minimum inhibitory concentration for DC2, a permeability mutant; how it was run: as §1
[24] = tested on: Penicillin-binding protein 3 (Escherichia coli); assay: Affinity for penicillin binding protein 3 of Escherichia coli UB1005 (DC0) was evaluated.; set-up: unit not given here
Escherichia coli [25] = assay: In vitro minimum inhibitory concentration was measured against Escherichia coli 257 strain.; assay type: functional; how it was run: as §2
Escherichia coli [26] = assay: Minimum inhibitory concentration against E. coli UB1005 (DC0)
[27] = tested on: Penicillin-binding protein 3 (Escherichia coli); assay: Affinity for penicillin binding protein 3 of Escherichia coli UB1005 (DC0) was evaluated.; (</=)

Structure (SMILES) | MIC (Citrobacter freundii) [µg/mL] | MIC (Enterococcus faecalis) [µg/mL] | MIC (Klebsiella pneumoniae [2]) [µg/mL] | MIC (Micrococcus luteus) [µg/mL] | MIC (Proteus mirabilis) [µg/mL] | MIC (Serratia marcescens [4]) [µg/mL] | MIC (Staphylococcus aureus [7]) [µg/mL] | MIC (Staphylococcus aureus [8]) [µg/mL] | MIC (Streptococcus pneumoniae [9]) [µg/mL] | MIC (Streptococcus pyogenes) [µg/mL] | MIC (Escherichia coli [14]) [µg/mL] | MIC (Enterobacter cloacae [16]) [µg/mL] | Binding affinity [17] | Binding affinity [18] | Binding affinity [19] | MIC (Proteus vulgaris) [µg/mL] | MIC (Escherichia coli [23]) [µg/mL] | also measured
O=C(O)c1cn(C2CC2)c2cc(N3CCNCC3)c(F)cc2c1=O [CIPROFLOXACIN] | 0.031 (≈ 0.0936 µM) | 1 (≈ 3.02 µM) | 0.25 (≈ 0.754 µM) | 2 (≈ 6.04 µM) | 0.063 (≈ 0.19 µM) | 0.063 (≈ 0.19 µM) | 0.5 (≈ 1.51 µM) | 0.25 (≈ 0.754 µM) | 1 (≈ 3.02 µM) | 0.5 (≈ 1.51 µM) |  |  |  |  |  |  |  | ED50 (Klebsiella pneumoniae [1]): 1 mg/kg; ED50 (Pseudomonas aeruginosa [3]): 4 mg/kg; ED50 (Streptococcus pneumoniae [5]): > 100 mg/kg; ED50 (Serratia marcescens [6]): < 0.5 mg/kg; ED50 (Staphylococcus aureus [10]): 3 mg/kg
CCN1CCN(C(=O)N[C@@H](C(=O)N[C@@H]2C(=O)N3C(C(=O)O)=C(CN4CCN(c5cc6c(cc5F)c(=O)c(C(=O)O)cn6C5CC5)CC4)CS[C@H]23)c2ccc(O)cc2)C(=O)C1=O | 0.063 (≈ 0.0732 µM) | 16 (≈ 18.6 µM) | 0.5 (≈ 0.581 µM) | 0.5 (≈ 0.581 µM) | 1 (≈ 1.16 µM) | 0.25 (≈ 0.29 µM) | 16 (≈ 18.6 µM) | 2 (≈ 2.32 µM) | 0.125 (≈ 0.145 µM) | 0.125 (≈ 0.145 µM) | 0.031 (≈ 0.036 µM) | ≤ 0.016 | > 100 | > 100 | > 100 | 0.063 (≈ 0.0732 µM) | 0.25 (≈ 0.29 µM) | half-life [11]: 60 h; MIC (Escherichia coli [12]): < 0.016 µg/mL; MIC (Escherichia coli [13]): < 0.016 µg/mL; MIC (Enterobacter cloacae [15]): 0.125 µg/mL (≈ 0.145 µM); MIC (Pseudomonas aeruginosa [20]): 2 µg/mL (≈ 2.32 µM); MIC (Pseudomonas aeruginosa [21]): 8 µg/mL (≈ 9.29 µM); MIC (Staphylococcus aureus [22]): 2 µg/mL (≈ 2.32 µM); Binding affinity [24]: 2
O=C(O)C1=C(CN2CCN(c3cc4c(cc3F)c(=O)c(C(=O)O)cn4C3CC3)CC2)CS[C@@H]2[C@H](NC(=O)[C@H](O)c3ccccc3)C(=O)N12 | 0.125 (≈ 0.184 µM) |  |  | 0.031 (≈ 0.0457 µM) |  |  |  |  | 0.063 (≈ 0.093 µM) | 0.031 (≈ 0.0457 µM) | 0.125 (≈ 0.184 µM) | 0.031 (≈ 0.0457 µM) | 100 | > 100 | > 100 | 0.063 (≈ 0.093 µM) | 2 (≈ 2.95 µM) | MIC (Escherichia coli [25]): 0.125 µg/mL (≈ 0.184 µM); MIC (Escherichia coli [26]): 4 µg/mL (≈ 5.9 µM); Binding affinity [27]: < 0.1
